Laboratory results taken from ChEMBL document CHEMBL5576140, “Computational Design of Pore-Forming Peptides with Potent Antimicrobial and Anticancer Activities” (J Med Chem, 2024).
Calls of active or inactive are those of the source. No cut-off for these calls is given here.

Tests used:
Staphylococcus aureus [1] = assay: Antimicrobial activity against Staphylococcus aureus NE1506 harboring single transposon insertion mutation in V8 protease at 30 uM incubated for 18 hrs relative to control; type: functional
Summary of the method: (§1)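 CA-MRSA USA300 LAC derivative JE2 and single transposon insertion mutants derived from JE2, each lacking an extracellular protease gene, were exposed to peptides up to 30 μM. The read-out was percent growth inhibition. Peptides were dissolved in PBS, and tests were run in triplicate.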

Staphylococcus aureus [2] = assay: Antimicrobial activity against Staphylococcus aureus NE163 harboring single transposon insertion mutation in aureolysin at 30 uM incubated for 18 hrs relative to control; type: functional; summary of the method: as §1
Staphylococcus aureus [3] = assay: Antimicrobial activity against Staphylococcus aureus NE934 harboring single transposon insertion mutation in staphopain B at 30 uM incubated for 18 hrs relative to control; type: functional; summary of the method: as §1
Staphylococcus aureus [4] = assay: Antimicrobial activity against Staphylococcus aureus NE1740 harboring single transposon insertion mutation in staphopain A at 30 uM incubated for 18 hrs relative to control; type: functional; summary of the method: as §1
[5] = Hemolytic activity against human RBC incubated for 1 hr by microplate reader analysis; type: toxicity, cell-based, Erythrocyte; conditions: red blood cells (erythrocytes)
Summary of the method: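 Human red blood cells exposed to peptides up to 50 μM; hemolysis measured, IC50 derived where reached.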

[6] = Stability in simulated pore POPC lipid bilayer membrane; type: physicochemical
Summary of the method: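 Coarse-grained MD with the "scaled" Martini force field, peptides in POPC membrane, 51 μs. Counts transmembrane peptides at 51 μs. Water beads within 2 nm vertically of membrane centre and peptide–peptide interaction energy averaged over 48–51 μs. Contacts (salt bridge or stacking) scored below 0.8 nm and called stable if present ≥50% of the time.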

Pseudomonas aeruginosa [7] = assay: Depolarization of cytoplasmic membrane in Pseudomonas aeruginosa PAO1 at MIC measured for 45 mins by DiSC3-(5) dye based assay; type: functional, organism-based
Summary of the method: (§2)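 Bacteria loaded with membrane-potential dye DiSC3-(5), then treated with peptide at its MIC for the respective strain; depolarization read as rise in dye fluorescence; polymyxin B and levofloxacin as reference antibiotics.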

[8] = Toxicity against reconstructed human skin model assessed as tissue viability at 50 uM incubated for 1 hr followed by compound washout measured after 42 hrs by MTT assay; type: tissue-based, Skin of body; conditions: read-out: Activity
Summary of the method: (§3)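 Reconstructed human epidermis with stratum corneum, per OECD TG 439 skin irritation guideline. Tissues exposed 1 h to peptide at 50 μM, then 42 h post-treatment incubation. Viability read by MTT. Controls were SDS and melittin.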

[9] = Stability in human serum assessed as half life at 10 mg/ml by UPLC-MS analysis; type: ADME, cell-free
Summary of the method: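 Peptides dissolved in PBS and incubated in 25% human serum. Intact peptide remaining followed over time to at least 6 h; half-life taken as time to 50% stability.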

Acinetobacter baumannii [10] = assay: Anti-infective activity against Acinetobacter baumannii ATCC 19606 infected in neutropenic CD-1 mouse deep thigh infection model assessed as reduction in bacterial load at 0.17 mg/kg, ip measured after 4 days; type: functional, organism-based; conditions: time 4.0 day
Summary of the method: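 Neutropenic mice infected intramuscularly in right thigh with 10⁶ cells per mL A. baumannii ATCC 19606; single intraperitoneal peptide dose at 10× MIC; bacterial load determined 4 days after treatment (euthanized day 8); n = 6 per group from three inocula; one-way ANOVA with Dunnett's test versus untreated.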

Escherichia coli [11] = assay: Antimicrobial activity against Escherichia coli TOP10 at pH 6 to 8; type: functional, organism-based
Summary of the method: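 E. coli TOP10 broth microdilution with growth medium at pH 8 and pH 6; MIC taken as lowest concentration inhibiting visible growth.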

Escherichia coli [12] = assay: Induction of outer membrane permeabilization in Escherichia coli ATCC 11775 measured for 20 mins by NPN uptake assay; type: functional, organism-based
Mus musculus [13] = assay: Induction of wound healing activity in immunosuppressed Balb/c mouse excisional dorsal wound infection model infected with Acinetobacter baumannii NCTC 13301 assessed as reduction in wound expansion at about 10 mg/kg treated for 7 days once daily; type: functional, organism-based; conditions: time 7.0 day
Mus musculus [14] = assay: Induction of wound healing activity in immunosuppressed Balb/c mouse excisional dorsal wound infection model infected with Acinetobacter baumannii NCTC 13301 assessed as reduction in necrosis of epidermal tissue at wound edges at about 10 mg/kg treated for 7 days once daily; type: functional, organism-based; conditions: time 7.0 day
Mus musculus [15] = assay: Induction of wound healing activity in immunosuppressed Balb/c mouse excisional dorsal wound infection model infected with Acinetobacter baumannii NCTC 13301 assessed as decrease in serocellular crust at about 10 mg/kg treated for 7 days once daily measured after 20 days; type: functional, organism-based; conditions: time 20.0 day
Acinetobacter baumannii [16] = assay: Depolarization of cytoplasmic membrane in Acinetobacter baumannii ATCC 19606 at MIC measured for 45 mins by DiSC3-(5) dye based assay; type: functional, organism-based; summary of the method: as §2
Staphylococcus aureus [17] = assay: Depolarization of cytoplasmic membrane in Staphylococcus aureus ATCC 12600 at MIC measured for 45 mins by DiSC3-(5) dye based assay; type: functional, organism-based; summary of the method: as §2
[18] = Toxicity in immunosuppressed Balb/c mouse excisional dorsal wound infection model infected with Acinetobacter baumannii NCTC 13301 assessed as body weight loss at about 10 mg/kg treated for 7 days once daily measured after 45 days; type: organism-based; conditions: in vivo, 1080 h, time 45 day
Summary of the method: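 Excisional dorsal wound model in immunosuppressed mice infected with 5 × 10⁴ cells per mL of A. baumannii. Treated, PBS-treated and untreated groups were compared. Body weight and survival were followed for 45 days.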

[19] = Toxicity against reconstructed human skin model assessed as irritation at 50 uM incubated for 1 hr followed by compound washout measured after 42 hrs by MTT assay; type: tissue-based, Skin of body; summary of the method: as §3
Pseudomonas aeruginosa [20] = assay: Induction of outer membrane permeabilization in Pseudomonas aeruginosa PAO1 measured for 20 mins by NPN uptake assay; type: functional, organism-based
Summary of the method: (§4)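 Outer-membrane permeabilization of Gram-negative bacteria read as rise in fluorescence of the lipophilic dye NPN, which enters only when outer-membrane integrity is compromised. Peptides applied at their MIC against the respective strain; polymyxin B and levofloxacin as reference antibiotics. Triplicates.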

Escherichia coli [21] = assay: Depolarization of cytoplasmic membrane in Escherichia coli ATCC 11775 at MIC measured for 45 mins by DiSC3-(5) dye based assay; type: functional, organism-based; summary of the method: as §2
Acinetobacter baumannii [22] = assay: Antimicrobial activity against Acinetobacter baumannii CIP7010 incubated for 16 to 20 hrs; type: functional; conditions: time 16-20 hrs
Summary of the method: (§5)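 Broth microdilution assay. MIC was taken as the lowest peptide concentration that inhibited visible growth of the bacteria. Peptides were dissolved in PBS, and experiments were run in triplicate.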

Escherichia coli [23] = assay: Antimicrobial activity against Escherichia coli ATCC 25922 incubated for 18 to 20 hrs by broth microdilution assay; type: functional; conditions: time 18-20 hrs; summary of the method: as §5
Klebsiella pneumoniae [24] = assay: Induction of outer membrane permeabilization in Klebsiella pneumoniae ATCC 13883 measured for 20 mins by NPN uptake assay; type: functional, organism-based; summary of the method: as §4
Klebsiella pneumoniae [25] = assay: Depolarization of cytoplasmic membrane in Klebsiella pneumoniae ATCC 13883 at MIC measured for 45 mins by DiSC3-(5) dye based assay; type: functional, organism-based; summary of the method: as §2
Lipid bilayer = assay: Induction of pore formation in POPC/POPG SLBs at 1 uM measured for 2 hrs by real-time AFM analysis; conditions: filed as activator
Summary of the method: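 Real-time AFM topography of supported lipid bilayers of POPC:POPG 1:1 mol/mol, checked defect-free and vesicle-free before peptide addition. P:L 1:500, final peptide 1 μM. Images at 1 × 1 μm², 400 × 400 nm² and 200 × 200 nm², height scale 2 nm. Pores followed over 2 h.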

Acinetobacter baumannii [26] = assay: Induction of outer membrane permeabilization in Acinetobacter baumannii ATCC 19606 measured for 20 mins by NPN uptake assay; type: functional, organism-based
[27] = Toxicity in immunosuppressed Balb/c mouse excisional dorsal wound infection model infected with Acinetobacter baumannii NCTC 13301 assessed as decrease in animal survival at about 10 mg/kg treated for 7 days once daily measured after 45 days; type: organism-based; conditions: in vivo, 1080 h, time 45 day
[28] = Toxicity in neutropenic CD-1 mouse deep thigh infection model infected with Acinetobacter baumannii ATCC 19606 assessed as body weight change at 0.17 mg/kg, ip measured after 4 days; type: organism-based; conditions: in vivo, 96 h, time 4 day
Summary of the method: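 Neutropenic mice infected intramuscularly in the right thigh with 10⁶ cells per mL of A. baumannii ATCC 19606. […] Body weight monitored for toxicity. Euthanasia 4 days post-infection (day 8). n = 6 per group, from three inocula.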

Acinetobacter baumannii [29] = assay: Antimicrobial activity against colistin/meropenem-resistant Acinetobacter baumannii GSAB 164 incubated for 18 to 20 hrs by broth microdilution assay; type: functional; conditions: time 18-20 hrs; summary of the method: as §5
Enterococcus faecium = assay: Depolarization of cytoplasmic membrane in Enterococcus faecium ATCC 700221 at MIC measured for 45 mins by DiSC3-(5) dye based assay; type: functional, organism-based; summary of the method: as §2

Question: For H-KKKKLKKILKKLFNFINNLDNNLNDIKNNK-NH2, which inhibition at 30 µM (Staphylococcus aureus [1]) is on record?
Answer: The inhibition at 30 µM was less than 45%.

Question: And the inhibition at 30 µM (Staphylococcus aureus [2])?
Answer: The inhibition at 30 µM was less than 45%.

Question: And the inhibition at 30 µM (Staphylococcus aureus [3])?
Answer: The inhibition at 30 µM was less than 45%.

Question: And the inhibition at 30 µM (Staphylococcus aureus [4])?
Answer: The inhibition at 30 µM was less than 45%.

Question: Which IC50 at 1 h [5] does the source give for H-KKKKLKKILKKLFQFIDQLINDLQNIKKKK-NH2 here?
Answer: The IC50 at 1 h was greater than 50 µM.

Question: For H-KKKKLKKILKKLFQFINQLDNQLQDFKQNK-OH, which Stability [6] is on record?
Answer: The Stability was “Stable”.

Question: What about the IC50 at 1 h [5] of the same substance?
Answer: Its IC50 at 1 h is greater than 50 µM.

Question: With H-KKKKLKKILKKLFQFINQLDNQLQDIKKKK-NH2 as the substance, how does the Activity (Pseudomonas aeruginosa [7]) read?
Answer: The Activity was “Active”.

Question: What about the viability at 1 h, 50 µM [8] of the same substance?
Answer: The viability at 1 h, 50 µM was 100%.

Question: What about the half-life at 10 mg/ml [9] of the same substance?
Answer: Its half-life at 10 mg/ml is greater than 6 h.

Question: What about the Activity (Acinetobacter baumannii [10]) of the same substance?
Answer: Its Activity is “inactive”.

Question: And the Activity (Escherichia coli [11])?
Answer: The Activity was “Active”.

Question: What about the Activity (Escherichia coli [12]) of the same substance?
Answer: Its Activity is “Active”.

Question: And the Activity (Mus musculus [13])?
Answer: Its Activity is “Active”.

Question: And the Activity (Mus musculus [14])?
Answer: Its Activity is “Active”.

Question: And the Activity (Mus musculus [15])?
Answer: Its Activity is “inactive”.

Question: And the Activity (Acinetobacter baumannii [16])?
Answer: Its Activity is “Active”.

Question: And the Activity (Staphylococcus aureus [17])?
Answer: Its Activity is “Active”.

Question: What about the Activity [18] of the same substance?
Answer: Its Activity is “Toxic”.

Question: And the inhibition at 30 µM (Staphylococcus aureus [1])?
Answer: The inhibition at 30 µM was less than 45%.

Question: And the Activity [19]?
Answer: Its Activity is “Non-Toxic”.

Question: And the Activity (Pseudomonas aeruginosa [20])?
Answer: The Activity was “Active”.

Question: And the inhibition at 30 µM (Staphylococcus aureus [2])?
Answer: The inhibition at 30 µM was less than 45%.

Question: And the Activity (Escherichia coli [21])?
Answer: Its Activity is “Active”.

Question: And the MIC (Acinetobacter baumannii [22])?
Answer: The MIC was 0.5 µM.

Question: What about the MIC (Escherichia coli [23]) of the same substance?
Answer: The MIC was 1 µM.

Question: And the Activity (Klebsiella pneumoniae [24])?
Answer: The Activity was “Active”.

Question: And the Activity (Klebsiella pneumoniae [25])?
Answer: Its Activity is “Active”.

Question: What about the Activity (Lipid bilayer) of the same substance?
Answer: Its Activity is “Active”.

Question: And the inhibition at 30 µM (Staphylococcus aureus [3])?
Answer: The inhibition at 30 µM was less than 45%.

Question: And the inhibition at 30 µM (Staphylococcus aureus [4])?
Answer: The inhibition at 30 µM was less than 45%.

Question: And the IC50 at 1 h [5]?
Answer: Its IC50 at 1 h is greater than 50 µM.

Question: And the Activity (Acinetobacter baumannii [26])?
Answer: Its Activity is “inactive”.

Question: And the Activity [27]?
Answer: The Activity was “Toxic”.

Question: What about the Activity [28] of the same substance?
Answer: Its Activity is “Non-Toxic”.

Question: What about the MIC (Acinetobacter baumannii [29]) of the same substance?
Answer: The MIC was 1 µM.

Question: And the Activity (Enterococcus faecium)?
Answer: The Activity was “Active”.

Question: With H-KKKKLKKILKKLFQFINQLDNQLQDIKQNK-OH as the substance, how does the IC50 at 1 h [5] read?
Answer: Its IC50 at 1 h is greater than 50 µM.
